Hits are enriched below; roughly 3.8% of the tested compounds scored in any of these assays.
V-ATPase pH: regulators of yeast V-ATPase proton transport. AID 504577. S. cerevisiae, pHLuorin cytosolic pH fluorescence. response, % at 10 µM. 0.37% of 350,000 active; in the data active means response mostly above about 7.3%, no sharp cut-off; inactive means mostly below about 5.4%; further: actives read high
B2AR ag: activates human beta-2 adrenergic receptor causing internalization; Am2.2-beta2AR cells, FAP receptor internalization, flow cytometry; P07550; AID 504454; 0.43% of 340,000 active; response, % (test concentration not listed);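 active means response above a set limit, near 3 SD of response in nonfluorescent compounds, cut at about 42% in these data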
Target sequence (P07550 whole entry, looked up): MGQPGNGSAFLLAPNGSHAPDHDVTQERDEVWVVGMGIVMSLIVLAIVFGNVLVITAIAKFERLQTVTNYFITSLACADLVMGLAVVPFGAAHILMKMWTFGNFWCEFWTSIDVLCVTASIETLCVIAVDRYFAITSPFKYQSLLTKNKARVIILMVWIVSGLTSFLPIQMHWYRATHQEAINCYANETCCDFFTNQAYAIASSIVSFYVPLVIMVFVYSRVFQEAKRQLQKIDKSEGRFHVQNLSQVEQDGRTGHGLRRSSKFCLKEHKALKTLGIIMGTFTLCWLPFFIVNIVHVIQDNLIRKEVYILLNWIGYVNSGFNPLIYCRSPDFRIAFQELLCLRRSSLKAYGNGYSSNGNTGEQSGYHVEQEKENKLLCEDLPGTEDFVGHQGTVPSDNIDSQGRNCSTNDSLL
MPTP block: permeability transition pore inhibition. isolated mouse mitochondria, Ca2+ swelling absorbance, 30 min. inhibition, % at 10 µM. 1.4% of 360,000 active;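 active means inhibition of 50% or more, scaled per plate between neutral and stimulator controls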;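 further: 0% = DMSO wells given calcium and 100% = 1 mM EGTA wells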
Granule exo inh: blocks lytic granule exocytosis; 0.66% of 360,000 active; TALL-104 LAMP-1 surface exposure, flow cytometry; cells stimulated with thapsigargin and PMA; inhibition, % at 10 µM;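 active means inhibition above about 55%, limit read from the data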
T cell HTS: T cell immune modulators affecting CD8 T cell-vesicle binding | 2C CD8+ T cell-vesicle binding, flow cytometry; active compounds read low | response (vesicle binding), % at 7 µM | 0.068% of 330,000 active | AID 2052;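 active means response, share of CD8 T cells binding vesicles, and their 90th percentile fluorescence all below set limits, cut at about 80% in these data, passing the limit was not always enough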;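 further: values below 100% mean blocked vesicle binding to the CD8+ T cells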
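Test system: purified 2C TCR transgenic mouse naive CD8+ T cells. Probe or stimulus: QL9-peptide-loaded Drosophila micro-vesicles bearing Ld, ICAM-1 and B7-1. Incubation: binding step 1.5 h, 37 °C, antibody labelling 20 min, ice. Measured by: flow cytometry of vesicle-bound cells.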
rCAG binder: molecules binding r(CAG) RNA repeats | r(CAG) RNA repeat, TO-PRO-1 dye displacement fluorescence | inhibition, % at 3 µM | 1.3% of 370,000 active | AID 651821;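 active means inhibition above the plate cutoff, the mean of all test compounds on that plate plus 3 SD, cut at about 35% in these data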;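 further: 0% = DMSO alone and 100% = 100 µM mitoxantrone as full dye displacement; higher means more dye released from RNA so lower well fluorescence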
V-ATPase pH SP: regulators of yeast V-ATPase proton transport; 2% of 980 active; AID 602197; S. cerevisiae pHLuorin cytosolic pH; shares compounds with V-ATPase pH; response, % at 10 µM; in the data active means response above about 24%;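 further: plate controls were vehicle wells for no effect and positive control wells for full effect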
Active calls of the source: *; i = inactive; · = no result given.

SMILES | V-ATPase pH | B2AR ag | MPTP block | Granule exo inh | T cell HTS | rCAG binder | V-ATPase pH SP
O=C(CSc1nnc(-c2ccccc2)o1)OCc1ccccc1 | -5.0 | -5.6 | -0.7 | 1.1 | 150.4 | -0.8 | 3.2
CN1CCN(c2nc3c(c(=O)n(C)c(=O)n3C)n2Cc2ccc(Cl)cc2)CC1 | 8.0* | -13.7 | 0.1 | -6.6 | 107.9 | -8.4 | -7.5
COc1ccc(Nc2ncnc3c2cnn3-c2ccccc2)cc1OC | 11.0* | 3.3 | -1.7 | -4.2 | 494.7 | 2.0 | 5.1
Cc1ccc(S(=O)(=O)N2CCN(C(=O)COC(=O)CCOc3cc(C)ccc3C)CC2)cc1 | 10.1* | 26.1 | 0.0 | 0.4 | 320.5 | 0.0 | 2.1
CCOC(=O)Cn1c(=O)c(-c2ccccc2NC)nc2ccccc21 | -1.1 | -5.7 | 0.0 | -0.8 | 234.0 | 0.9 | 0.8
CC(O)(C#CCN1CCCCC1)c1ccccc1 (stereo not drawn) | 0.4 | 1.6 | -0.7 | -3.6 | 405.8 | -4.7 | ·
COC(=O)c1cc2c(c3c4cc(C)ccc4n(S(=O)(=O)c4ccc(C)cc4)c13)C(=O)N(Cc1ccc(C(F)(F)F)cc1)C2 | · | · | · | · | · | 16.6 | ·
COC(=O)c1cnc(SCc2ccc(Cl)cc2)n1C | 6.3* | 3.2 | 1.7 | 0.5 | 366.4 | -2.6 | 1.5
O=C(CN1C(=O)CCC1=O)Nc1nc(-c2ccccn2)cs1 | 0.5 | 2.8 | -3.0 | -1.2 | 525.4 | 3.7 | ·
O=C(CCSC1=NCCCN1)c1ccc(F)cc1 | 25.4 | -15.0 | -1.0 | 12.5 | · | -0.6 | 45.2*
CCN(CC1CCCN(CCc2cccc(OC)c2)C1)C(=O)c1ccoc1 (stereo not drawn) | 1.8 | -1.5 | -0.9 | 2.3 | i | -7.4 | ·
CN(C)CC/C=C1\c2ccccc2Sc2cc(F)c(Cl)cc21 | 0.2 | 9.2 | -6.1 | 15.0 | 691.0 | 7.7 | ·
CCOC(=O)Cn1c(C(C)=O)nc2ccccc21 | 1.9 | 3.6 | -2.5 | 1.3 | 945.3 | 2.3 | -3.1
N#C/C(C(N)=O)=C1/CCc2ccccc2N1 | 12.8* | 5.1 | 0.3 | -1.7 | 281.4 | 2.7 | 3.5
Cc1ccc(-n2c(SCC(=O)Nc3ccccc3-c3ccccc3)nnc2-c2cccnc2)cc1 | · | · | · | · | · | 5.2 | ·
CCOC(=O)C1CSCCS(=O)(=O)N1Cc1cccc(F)c1 (stereo not drawn) | · | · | · | · | · | 0.4 | ·
Cc1cc(C(=O)Nc2ccncc2)ccc1[N+](=O)[O-] | 4.0 | 13.4 | -0.7 | -3.7 | 241.6 | 0.4 | ·
O=C(NCCc1c[nH]c2ccccc12)C1CCC(=O)N(CCc2cccc(F)c2)C1 (stereo not drawn) | 11.1* | 0.9 | 1.2 | -3.3 | 150.1 | -7.1 | -2.0
CC(C)C[C@H](NC(=O)OC(C)(C)C)C(=O)N[C@@H](CO)[C@H](O)[C@@H]1C[C@@H]1C(=O)NC1CC1 | 0.1 | -0.3 | -1.5 | 3.9 | 366.7 | -8.4 | ·
Cc1cc(NC(=O)CCC(=O)N(CC(=O)NC2CCCC2)Cc2ccc3c(c2)OCO3)no1 | 9.7* | 8.9 | -1.5 | -3.8 | 262.8 | -7.7 | -1.2
Cc1[nH]c(C)c(S(=O)(=O)N(Cc2ccccc2)C(C)(C)C)c1C(=O)N1CCCC1 | 10.1* | 0.1 | -2.4 | -1.2 | 487.9 | -4.0 | 2.9
C=CCNC(=O)c1nn2cccnc2c1Cl | 11.5* | -4.8 | -3.4 | 1.3 | 335.4 | 0.8 | -1.2
Cc1ccccc1CNC(=O)C1C2C=CC3(CN(Cc4ccccc4)C(=O)C13)O2 (stereo not drawn) | · | · | · | · | · | -1.4 | ·
N#Cc1ccc(OC[C@@H](O)CN2CCC(C(O)(c3ccccc3)c3ccccc3)CC2)cc1F | · | · | · | · | · | -1.3 | ·
COc1cccc(CNCCO)c1OCc1ccccc1Cl | -0.3 | -3.8 | 0.5 | 0.7 | 262.8 | 3.2 | ·
SMILES | V-ATPase pH | B2AR ag | MPTP block | Granule exo inh | T cell HTS | rCAG binder | V-ATPase pH SP
N#CC1=C(S)N(c2ccccc2)C(c2ccco2)NC1=O (stereo not drawn) | 0.0 | -6.7 | 0.5 | -5.6 | i | 2.8 | ·
COC(=O)C1=C(C)NC(=S)NC1c1ccc(Br)cc1 (stereo not drawn) | · | · | · | · | · | 2.7 | ·
CCCCN1CC[C@H](C)Oc2cc(Br)ccc2S1(=O)=O | · | · | · | · | · | 1.2 | ·
Cc1ccc(NS(=O)(=O)c2ccc(NC(=O)c3cccc(NC(=O)C(C)C)c3)cc2)cc1 | -0.1 | -2.0 | 1.9 | 43.2 | 330.7 | 11.3 | ·
CCOC(=O)Cn1c(-c2ccccn2)nc2ccccc21 | -1.4 | -3.4 | 0.2 | -3.9 | 247.4 | -1.8 | -0.3
O=C(NNC(=S)Nc1ccc(F)cc1)c1ccccc1OC(F)F | -3.4 | -9.9 | 0.4 | -0.9 | 196.8 | 1.1 | ·
O=C(c1cc(Cl)nc2ccccc12)N1CCN(S(=O)(=O)c2ccccc2[N+](=O)[O-])CC1 | 14.5* | 5.6 | 0.2 | -0.2 | 139.1 | 2.3 | 1.5
CCOC(=O)Cc1nc2ccccc2n(CC#N)c1=O | 0.6 | 10.1 | -2.4 | 0.1 | 388.5 | -2.4 | -53.3
O=C(OCc1cn(Cc2cccc(Cl)c2)nn1)N1CCOCC1 | · | · | · | · | · | 1.4 | ·
CCc1c(-c2ccccc2Br)ncn1CCc1ccccc1OC | · | · | · | · | · | 0.7 | ·
O=[N+]([O-])c1ccc(S(=O)(=O)Nc2ccc(-c3ccc(N4CCCC4)nn3)cc2)cc1 | -7.3 | -0.6 | 0.6 | 1.1 | 329.4 | 25.1 | ·
CCOc1ccc(-c2nnc(SCC(=O)NC3CC3)o2)cc1 | 10.0* | -9.6 | -0.7 | 2.3 | 511.4 | -0.2 | -1.5
Cc1cc(C)cc(OCCCn2ccnc2)c1 | 9.0* | 0.2 | 1.5 | -14.0 | 125.9 | -4.2 | -2.6
COc1ccc(C(=O)Cn2c(C(C)=O)nc3ccccc32)cc1 | 4.4 | -14.7 | -1.8 | -0.9 | · | 4.6 | ·
CC(C)N1CCCCC(NC(=O)c2cccc(F)c2)C1=O (stereo not drawn) | · | · | · | · | · | -0.9 | ·
Cc1onc(-c2ccccc2)c1C(=O)c1c[nH]c(C(=O)NCc2ccncc2)c1 | 10.8* | 1.0 | 3.4 | -2.4 | 73.7 | -2.2 | 2.4
Nc1nc(NCc2ccco2)nc(N2CCCCCC2)c1[N+](=O)[O-] | 22.6* | -2.1 | 12.3 | 3.6 | 310.6 | -1.0 | 1.2
CCN(CC)C(=O)CSc1nnc(-c2ccccc2)o1 | -0.7 | -10.9 | 0.4 | -5.0 | 328.2 | -3.0 | 1.7
CN(C(=S)Nc1ccc(SC(F)F)cc1)C(c1ccccc1)c1ccccc1 | -3.2 | 3.5 | 0.5 | 6.3 | 220.9 | 3.3 | ·
CN(C)c1ccc(C=C2C=Cc3ccccc32)cc1 | 12.2* | 9.7 | 2.7 | -1.8 | · | 3.3 | -3.0
O=C(Nc1ccccn1)c1ccc([N+](=O)[O-])o1 | 5.2 | -3.8 | 2.4 | 4.5 | 681.6 | · | ·
CC1=C[C@@H]2[C@H]3C(=O)N(Cc4ccccc4)C(=O)[C@H]3[C@@H]1[C@@H]1O[C@@]3(C(=O)N(C)c4ccccc43)C3=C(CCCC3=O)N21 | · | · | · | · | · | 3.9 | ·
CC(C)CC(=O)Nc1ccc2c3c(cccc13)CC2 | -1.5 | 9.0 | 0.5 | -3.8 | 230.2 | 1.2 | ·
CCOC(=O)Cn1c(C)nc2ccccc21 | 3.1 | 3.9 | -3.4 | 0.7 | 178.1 | -3.0 | -7.3
Cc1cc(-c2n[nH]c(=S)n2/N=C/C(Cl)=C/c2ccccc2)n[nH]1 | -0.4 | -2.9 | 2.1 | -2.5 | 361.3 | 31.5 | ·
C=CCn1c(SCC(=O)Nc2ccccc2-c2ccccc2)nnc1-c1ccccc1 | · | · | · | · | · | 2.5 | ·

Bioassay records deposited in PubChem by several laboratories.
